Experimental data reported in ChEMBL document CHEMBL1158185, “Synthesis and potent antileukemic activities of 10-benzyl-9(10H)-acridinones” (Bioorg Med Chem, 2008).

Tests used:
CCRF-CEM [1] = assay: Antiproliferative activity against human CCRF-CEM cells after 48 hrs by MTT assay; type: functional, cell-based
Procedure, shortened: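 CCRF-CEM cells in RPMI 1640 with 10% FBS, penicillin/streptomycin, 37 °C, 5% CO2, seeded at 2 × 10⁵ cells/mL. Compounds added at various concentrations, each in quintuplicate, for 48 h. Growth read by MTT. IC50 taken as the concentration giving 50% growth inhibition.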

CCRF-CEM [2] = assay: Induction of early stage apoptosis in human CCRF-CEM cells at 2.5 uM after 48 hrs by annexin V-FITC/propidium iodide staining relative to control; type: functional
Procedure, shortened: (§1)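 CCRF-CEM cells treated with compound at 1.0, 2.5 or 5 μM for 48 h, alongside untreated controls. Stained with annexin V-FITC/PI kit and analysed by flow cytometry, 488 nm laser. Early apoptosis counted as annexin V+/PI−; late apoptosis or necrosis as double positive.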

CCRF-CEM [3] = assay: Induction of early stage apoptosis in human CCRF-CEM cells at 5 uM after 48 hrs by annexin V-FITC/propidium iodide staining relative to control; type: functional; procedure, shortened: as §1
CCRF-CEM [4] = assay: Induction of late stage apoptosis in human CCRF-CEM cells at 2.5 uM after 48 hrs by annexin V-FITC/propidium iodide staining relative to control; type: functional; procedure, shortened: as §1
K562 = assay: Antiproliferative activity against human K-562 cells by MTT assay; type: functional, cell-based
Procedure, shortened: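 K562 cells seeded at 2 × 10⁵ cells/mL. Compound added at various concentrations in quintuplicate, then incubated. Viability read by MTT. IC50 is the concentration inhibiting growth by 50%.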

HL-60 = assay: Antiproliferative activity against human HL-60 cells by MTT assay; type: functional, cell-based
Procedure, shortened: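 HL60 cells in RPMI 1640 with 10% FBS, penicillin/streptomycin, 37 °C, 5% CO2, seeded at 2 × 10⁵ cells/mL. Compound added at various concentrations in quintuplicate, then incubated. Viability read by MTT. IC50 is the concentration giving 50% growth inhibition.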

CCRF-CEM [5] = assay: Induction of late stage apoptosis in human CCRF-CEM cells at 1 uM after 48 hrs by annexin V-FITC/propidium iodide staining relative to control; type: functional; procedure, shortened: as §1
CCRF-CEM [6] = assay: Induction of early stage apoptosis in human CCRF-CEM cells at 1 uM after 48 hrs by annexin V-FITC/propidium iodide staining relative to control; type: functional; procedure, shortened: as §1
CCRF-CEM [7] = assay: Induction of late stage apoptosis in human CCRF-CEM cells at 5 uM after 48 hrs by annexin V-FITC/propidium iodide staining relative to control; type: functional; procedure, shortened: as §1
CCRF-CEM [8] = assay: Induction of apoptosis in human CCRF-CEM cells assessed as accumulation at sub-G0 phase after 24 hrs by flow cytometry; type: functional, cell-based
Procedure, shortened: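 CCRF-CEM cells exposed to compound at 0.5, 1.0 or 2.5 μM for 24 h at 37 °C, alongside untreated controls. Cells washed twice in PBS, fixed in ice-cold 70% ethanol at 4 °C for 1–2 h, then stained with propidium iodide. Sub-diploid (sub-G0) DNA peak measured by flow cytometry, 488 nm argon laser.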

| Compound | IC50 (CCRF-CEM [1]) [µM] | also measured |
| --- | --- | --- |
| O=c1c2ccccc2n(Cc2ccccc2)c2ccccc12 | 52 |  |
| COc1ccc(Cn2c3ccccc3c(=O)c3ccccc32)cc1 | > 100 |  |
| O=c1c2ccccc2n(Cc2cccc(F)c2)c2ccccc12 | 62 |  |
| COc1cc(CN2CCC(=O)CC2)cc(OC)c1OC | > 100 |  |
| O=c1c2ccccc2[nH]c2ccccc12 [ACRIDONE] | > 100 |  |
| CCCOc1cc(Cn2c3ccccc3c(=O)c3ccccc32)cc(OCCC)c1 | 39.1 |  |
| CCOc1cc(Cn2c3ccccc3c(=O)c3ccccc32)cc(OCC)c1 | 6.7 |  |
| O=c1c2ccccc2n(Cc2cccc(C(F)(F)F)c2)c2ccccc12 | 36 |  |
| CCCCOc1cc(Cn2c3ccccc3c(=O)c3ccccc32)cc(OCCCC)c1 | > 100 |  |
| O=c1c2ccccc2n(Cc2cc(OCc3ccccc3)cc(OCc3ccccc3)c2)c2ccccc12 | > 100 |  |
| COc1cc(Cn2c3ccccc3c(=O)c3ccccc32)cc(OC)c1OC | 1.5 |  |
| COc1cc(Cn2c3ccccc3c(=O)c3ccccc32)cc(OC)c1 | 0.7 | Activity (CCRF-CEM [2]): 27.4%; Activity (CCRF-CEM [3]): 21.7%; Activity (CCRF-CEM [4]): 33.6%; IC50 (K562): 11.4 µM; IC50 (HL-60): 0.6 µM; Activity (CCRF-CEM [5]): 10%; Activity (CCRF-CEM [6]): 9.5%; Activity (CCRF-CEM [7]): 41.6%; Activity (CCRF-CEM [8]): Dose-dependent effect |
| COc1cccc(Cn2c3ccccc3c(=O)c3ccccc32)c1 | > 100 |  |
| Cc1cccc(Cn2c3ccccc3c(=O)c3ccccc32)c1 | 8.8 |  |
